High-throughput results: PubChem BioAssay, Broad Institute
SR-BI DiI inh: mouse SR-BI HDL lipid transfer inhibition | ldlA[mSR-BI] CHO cells, DiI-HDL uptake fluorescence, 3 h | AID 488896 | Q61009 | 320,000 tested, 0.96% active | inhibition, % at 12.5 µM;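 active means mean replicate inhibition of at least 70% and a set share of replicates each scoring 70 or more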;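 further: 0% = median of neutral control wells and 100% = median of positive control wells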
SR-BI DiI-HDL act: activators of SR-BI mediated HDL lipid uptake; CHO ldlA[mSR-BI] cells, DiI-HDL uptake fluorescence, 3 h; 100 = double the neutral-control signal; activation, % at 12.5 µM; 320,000 tested, 0.096% active;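 active means mean replicate activation of at least 60% and every replicate at or above 60%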;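 further: 0% = median plate neutral-control signal and 100% = twice that signal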
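System: CHO ldlA[mSR-BI] cells / Medium: HEPES-buffered (25 mM, pH 7.4) F12 plus 0.5% BSA / Probe or stimulus: labelled HDL, 10 µg/mL / Doses: single compound concentration, delivered by pin transfer / Schedule: 3 h, 37 °C / Measured by: DiI fluorescence, bottom read / Measure: cell-associated DiI fluorescence as measure of HDL uptake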
S100A4 MyoIIA: S100A4-myosin IIA interaction inhibition; P26447; S100A4/TAMRA-MyoIIA peptide fluorescence polarization; inhibition, % at 10.7 µM; 360,000 tested, 0.14% active;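 active means mean inhibition of at least 70% across replicates, with every replicate also reaching that level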
Target sequence (P26447 whole entry, looked up): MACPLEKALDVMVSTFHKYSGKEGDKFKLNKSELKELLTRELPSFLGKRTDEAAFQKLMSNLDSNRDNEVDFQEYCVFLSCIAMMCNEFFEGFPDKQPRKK
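System – human S100A4 monomer protein, biochemical binding assay · Buffer or medium – Calcium-containing HEPES buffer, pH 7.2 · Timing – 5 min between mix addition and reading · Also added – TAMRA-labelled myosin IIA heavy-chain peptide probe, 5 nM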
dFosB activator: mouse delta FosB homodimer activation; activation, % at 25 µM; purified delta FosB, TAMRA-CDK5 oligo fluorescence polarization; percent of positive-control signal above neutral wells; AID 493131; 340,000 tested, 0.99% active; P13346;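 active means mean activation above about 17%, with every replicate also reaching it, limit read from the data, passing the limit was not always enough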
Target sequence (P13346 whole entry, looked up): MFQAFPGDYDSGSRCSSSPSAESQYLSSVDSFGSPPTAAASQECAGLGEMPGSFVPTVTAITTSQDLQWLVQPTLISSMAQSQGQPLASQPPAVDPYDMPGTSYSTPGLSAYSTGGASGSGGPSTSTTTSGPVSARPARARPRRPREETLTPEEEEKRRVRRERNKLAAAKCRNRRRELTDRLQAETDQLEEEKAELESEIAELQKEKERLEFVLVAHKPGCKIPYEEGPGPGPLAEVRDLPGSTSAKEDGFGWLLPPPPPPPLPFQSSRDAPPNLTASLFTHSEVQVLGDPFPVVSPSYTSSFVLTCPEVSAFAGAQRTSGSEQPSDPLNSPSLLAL
PvdQ inh: blocks Pseudomonas aeruginosa PvdQ acylase activity. purified PvdQ acylase, fluorescence plate reader. inhibition, % at 10 µM. 340,000 tested, 0.063% active; in the data active means inhibition above about 30%, passing the limit was not always enough;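 further: 0% = vehicle neutral wells and 100% = reference inhibitor wells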
RAD54 branch: inhibitors of human RAD54 branch migration; RAD54 Holliday junction branch migration, FAM/BHQ fluorescence; inhibition, % at 10.4 µM; 360,000 tested, 0.14% active; AID 602329;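 active means mean normalized replicate activity at least 40 and at least half of replicates scoring 40 or more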;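 further: 0% = median of neutral control wells and 100% = median of positive control wells; inhibitors cause a drop in the FAM fluorescence signal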
An asterisk follows results filed as active. This is a sample that favours compounds with a hit; in the whole collection about 1.6% have one here.

Screening Cc1ccc(C(=O)Nc2cccc(C(F)(F)F)c2)cc1NC(=O)c1csc(-c2ccncc2)n1 returned SR-BI DiI inh 84*, SR-BI DiI-HDL act -84, dFosB activator 12, PvdQ inh -10 and RAD54 branch -8.
Screening CC(C)CC#Cc1cnc2c(c1)C(=O)N([C@H](C)CO)C[C@@H](C)[C@H](CN(C)S(C)(=O)=O)O2 returned S100A4 MyoIIA 95* and RAD54 branch 5.
`COc1ccc(C2OCC(C)(C)CO2)cc1OC` gave SR-BI DiI inh -77, SR-BI DiI-HDL act 77*, S100A4 MyoIIA 8, dFosB activator -2, PvdQ inh -13 and RAD54 branch -8.
`C/C(=N/NC(=O)c1ccoc1C)c1ccc(N2CCOCC2)cc1` gave SR-BI DiI inh -6, SR-BI DiI-HDL act 6, S100A4 MyoIIA -2, dFosB activator 0 and PvdQ inh -27.
c1cc2c(cc1C1CCCCC1)c1c3n2CCCNC3CCC1 (centres undefined) was read as SR-BI DiI inh 3, SR-BI DiI-HDL act -3, dFosB activator 25* and PvdQ inh 1.
For CCN(CC)CCN(C(=O)c1ccc2c(c1)CCCC2)c1nc2ccc(C)cc2s1 the results were SR-BI DiI inh 31, SR-BI DiI-HDL act -31, S100A4 MyoIIA 1, dFosB activator 11, PvdQ inh -8 and RAD54 branch -7.
For CCOC(=O)c1cc(-c2ccc(OC)cc2)nc2c1c(C)nn2CCC#N the results were SR-BI DiI inh 74*, SR-BI DiI-HDL act -74, dFosB activator -19, PvdQ inh -11 and RAD54 branch -19.
For C=CCCC(=O)Nc1nc(C)c(-c2csc(Nc3cc(OC)ccc3OC)n2)s1 the results were SR-BI DiI inh 56, SR-BI DiI-HDL act -56, S100A4 MyoIIA -4, dFosB activator 1, PvdQ inh -7 and RAD54 branch -1.
`CC(C)OCCCNC(=O)c1c(N)n(/N=C/c2ccccn2)c2nc3ccccc3nc12` gave SR-BI DiI inh -84, SR-BI DiI-HDL act 84*, dFosB activator 10, PvdQ inh -17 and RAD54 branch -8.
Screening Cc1cccc(NC(=O)c2cc(-c3ccc(C)c(C)c3O)n[nH]2)c1 returned SR-BI DiI inh 22, SR-BI DiI-HDL act -22, S100A4 MyoIIA 4, dFosB activator 33*, PvdQ inh -6 and RAD54 branch -2.
`O=C(NN=Cc1c(O)ccc2ccccc12)c1ccc2c(c1)OCO2` gave SR-BI DiI inh 124*, SR-BI DiI-HDL act -124, S100A4 MyoIIA -1, dFosB activator -2, PvdQ inh 8 and RAD54 branch 4.
Screening COCC(=O)N(C)C[C@H]1Oc2cc(-c3cccnc3)ccc2S(=O)(=O)N([C@H](C)CO)C[C@@H]1C returned S100A4 MyoIIA 4 and RAD54 branch 7.
For COc1cc(/C=C2/SC(=S)N(Cc3ccccc3)C2=O)ccc1O the results were SR-BI DiI inh 18, SR-BI DiI-HDL act -18, S100A4 MyoIIA -7, dFosB activator -1, PvdQ inh 5 and RAD54 branch -6.
For COc1ccc(-n2nc3c(N4CCC(C(=O)NCc5ccccc5C)CC4)nnc(C)c3c2C)cc1 the results were SR-BI DiI inh 52, SR-BI DiI-HDL act -52, dFosB activator 77*, PvdQ inh 0 and RAD54 branch 16.
For Cc1cc(C)n(CC(O)Cn2c3ccc(Br)cc3c3cc(Br)ccc32)c(=O)n1 (centres undefined) the results were SR-BI DiI inh 39, SR-BI DiI-HDL act -39, dFosB activator 20* and PvdQ inh -6.
Screening COc1ccc(NC(=O)N(C)C[C@H]2OCCCC[C@H](C)Oc3ccc(NS(=O)(=O)c4c(C)noc4C)cc3C(=O)N([C@H](C)CO)C[C@@H]2C)cc1 returned RAD54 branch -1.
`O=[N+]([O-])c1cccc(-c2nc(-c3ccccc3)c(-c3cccs3)[nH]2)c1` gave dFosB activator 9, PvdQ inh 4 and RAD54 branch 6.
Screening C[C@@H]1CCCCO[C@@H](CN(C)Cc2ccc3c(c2)OCO3)[C@H](C)CN([C@@H](C)CO)C(=O)c2cc(NC(=O)CCCN(C)C)ccc2O1 returned S100A4 MyoIIA -16 and RAD54 branch 10.
Screening CC1(O)CC(c2ccc(Cl)cc2)=NN1C(=O)c1ccc(Cl)cc1 (centres undefined) returned SR-BI DiI inh 29, SR-BI DiI-HDL act -29, S100A4 MyoIIA -10, dFosB activator -4, PvdQ inh 2 and RAD54 branch 4.
For Cc1noc(C)c1S(=O)(=O)Nc1ccc2c(c1)CC(=O)N([C@H](C)CO)C[C@H](C)[C@@H](CN(C)S(=O)(=O)c1c(C)noc1C)O2 the results were S100A4 MyoIIA 4 and RAD54 branch 1.
`CCc1cccc(NC(=O)Cn2c(=O)n(CCC(=O)NCC3CCCO3)c(=O)c3cc(OC)c(OC)cc32)c1` (centres undefined) gave SR-BI DiI inh -379, SR-BI DiI-HDL act 379*, S100A4 MyoIIA -2, dFosB activator -5, PvdQ inh 0 and RAD54 branch -4.
Screening C[C@H]1CN([C@@H](C)CO)C(=O)c2cccc(NC(=O)C3CCCCC3)c2O[C@H]1CN(C)Cc1ccncc1 returned S100A4 MyoIIA -11 and RAD54 branch -3.
Screening Cc1onc(-c2ccccc2Cl)c1C(=O)Nc1sc2c(c1C(N)=O)CCC(C)C2 (centres undefined) returned SR-BI DiI inh 73*, SR-BI DiI-HDL act -73, dFosB activator -7, PvdQ inh -13 and RAD54 branch 5.
For CN(C)c1ccc(C=c2c3ccccc3n3c2c2ccccc2[n+]3C)cc1 the results were SR-BI DiI inh 21, SR-BI DiI-HDL act -21, S100A4 MyoIIA -5, dFosB activator -259 and PvdQ inh -1.
COc1ccc(NC(=O)c2sc3nc(-c4cccnc4)ccc3c2N)cc1OC was read as SR-BI DiI inh 74*, SR-BI DiI-HDL act -74, S100A4 MyoIIA -3, dFosB activator -11, PvdQ inh 4 and RAD54 branch -10.
`Cc1cccc(-n2nc(C(=O)c3ccco3)cc(-c3nc4ccccc4[nH]3)c2=N)c1` gave SR-BI DiI inh 57, SR-BI DiI-HDL act -57, S100A4 MyoIIA 0, dFosB activator 34*, PvdQ inh 12 and RAD54 branch 6.
O=[N+]([O-])c1ccc2nc(-c3ccccc3)n(OCc3ccc(Cl)cc3)c2c1 was read as SR-BI DiI inh 78*, SR-BI DiI-HDL act -78, S100A4 MyoIIA 6, dFosB activator -7, PvdQ inh -1 and RAD54 branch -11.
For CN(C)c1ccc2nc3ccc(=[N+](C)C)cc-3sc2c1 the results were SR-BI DiI inh 20, SR-BI DiI-HDL act -20, S100A4 MyoIIA 12, dFosB activator 40* and PvdQ inh -2.
Screening CC(C)(C)C(=O)/C=c1\[nH]c(=O)/c(=C\c2ccc(F)cc2)s1 returned SR-BI DiI inh 21, SR-BI DiI-HDL act -21, dFosB activator -20 and PvdQ inh -9.
